From ChEMBL document CHEMBL1139262, “Design, synthesis, and evaluation of 5-sulfamoyl benzimidazole derivatives as novel angiotensin II receptor antagonists” (Bioorg Med Chem, 2008)

Legend:
[1] = target: T1, Type-1 angiotensin II receptor A (Rattus norvegicus) (UniProt P25095); test: (§1) Antagonist activity at AT1 receptor in rat aortic rings; type: functional
T1 sequence (whole entry): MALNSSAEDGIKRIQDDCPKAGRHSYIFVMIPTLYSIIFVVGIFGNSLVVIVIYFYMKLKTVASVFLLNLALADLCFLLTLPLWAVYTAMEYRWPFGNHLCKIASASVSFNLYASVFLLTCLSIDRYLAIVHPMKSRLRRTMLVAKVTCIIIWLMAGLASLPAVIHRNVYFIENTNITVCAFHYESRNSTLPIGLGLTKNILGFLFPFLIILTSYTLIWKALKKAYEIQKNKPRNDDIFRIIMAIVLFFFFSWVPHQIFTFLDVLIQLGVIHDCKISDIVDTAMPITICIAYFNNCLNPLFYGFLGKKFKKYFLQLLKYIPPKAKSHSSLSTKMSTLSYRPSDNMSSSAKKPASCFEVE
Procedure, shortened: (§2)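 Isolated rat aortic ring in 10 ml bath of Krebs–Henseleit at 37 °C, pH 7.4, oxygenated, under 1 g tension. Ang II cumulative curve in 0.5-log steps (1 × 10−10 to 1 × 10−5), repeated after 15 min antagonist exposure at 1, 3 or 10 nmol. Response taken as % of maximal Ang II tension.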

[2] = target: T2, Type-1 angiotensin II receptor A (Rattus norvegicus, UniProt P25095); test: as §1; type: functional; details: read-out: pA2 (converted); procedure, shortened: as §2
T2 sequence (P25095 whole entry): T1 sequence (whole entry)

[3] = system: Rattus norvegicus; test: Antihypertensive effect in desoxycortisone acetate-induced hypertensive rat assessed as maximum decrease in mean arterial blood pressure at 3 mg/kg, ip after 6 hrs; type: functional, Artery; details: route intraperitoneal
Procedure, shortened: (§3)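 Hypertension induced by uninephrectomy plus DOCA 40 mg kg−1 sc twice weekly for up to six weeks, with 1.0% NaCl and 0.2% KCl in drinking water; sham rats got tap water. Compound given ip, and mean arterial blood pressure measured 6 h after dosing. Activity expressed as fall in MABP.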

[4] = system: Rattus norvegicus; test: Antihypertensive effect in desoxycortisone acetate-induced hypertensive rat assessed as maximum decrease in mean arterial blood pressure at 5 mg/kg, ip after 6 hrs; type: functional, Artery; details: route intraperitoneal; procedure, shortened: as §3

`CCCCc1nc2cc(S(=O)(=O)NC(C)C)ccc2n1Cc1ccc(-c2ccccc2C(=O)O)cc1` gave a pA10 [1] of 6.3, a Kb [2] of 63.1 nM and an Activity [3] of 51.7 mmHg.
In the case of `CCCCc1nc2cc(S(=O)(=O)NC3CCCCC3)ccc2n1Cc1ccc(-c2ccccc2C(=O)O)cc1`, the pA10 [1] is reported as 5.7, the Kb [2] is reported as 12.6 nM and the Activity [3] is reported as 64.4 mmHg.
For `CCCCc1nc2cc(S(=O)(=O)NC)ccc2n1Cc1ccc(-c2ccccc2C(=O)O)cc1`, the pA10 [1] was 6.3, the Kb [2] was 126 nM and the Activity [3] was 52.5 mmHg.
For `CCCCc1nc2cc(S(N)(=O)=O)ccc2n1Cc1ccc(-c2ccccc2C(=O)O)cc1`, the pA10 [1] was 6.1, the Kb [2] was 200 nM and the Activity [3] was 51.4 mmHg.
`CCOc1nc2cccc(C(=O)O)c2n1Cc1ccc(-c2ccccc2-c2nnn[nH]2)cc1` showed a pA10 [1] of 6.7, a Kb [2] of 3.16 nM and an Activity [4] of 56.2 mmHg.
`CCCCc1nc2cc(S(=O)(=O)NCC)ccc2n1Cc1ccc(-c2ccccc2C(=O)O)cc1` gave a pA10 [1] of 6.2, a Kb [2] of 79.4 nM and an Activity [3] of 49.9 mmHg.
`CCCCNS(=O)(=O)c1ccc2c(c1)nc(CCCC)n2Cc1ccc(-c2ccccc2C(=O)O)cc1` was tested, and the pA10 [1] was 6.2, the Kb [2] was 100 nM and the Activity [3] was 47.6 mmHg.
Compound `CCCCc1nc2ccccc2n1Cc1ccc(-c2ccccc2C(=O)O)cc1` has a pA10 [1] of 6.7 and a Kb [2] of 3.16 nM.
`CCCCc1nc2cc(S(=O)(=O)NCCC)ccc2n1Cc1ccc(-c2ccccc2C(=O)O)cc1` showed a pA10 [1] of 6.4, a Kb [2] of 79.4 nM and an Activity [3] of 50.2 mmHg.
For `CCCCc1nc2cc(S(=O)(=O)NC(C)(C)C)ccc2n1Cc1ccc(-c2ccccc2C(=O)O)cc1`, the pA10 [1] was 5.4, the Kb [2] was 3.98 nM and the Activity [3] was 62.4 mmHg.
In the case of `CCCCc1nc2cc(S(=O)(=O)O)ccc2n1Cc1ccc(-c2ccccc2C(=O)O)cc1`, the pA10 [1] is reported as 5.8, the Kb [2] is reported as 251 nM and the Activity [3] is reported as 44.7 mmHg.
Compound `CCCCc1nc(Cl)c(CO)n1Cc1ccc(-c2ccccc2-c2nnn[nH]2)cc1` [LOSARTAN] has a pA10 [1] of 7.1 and an Activity [4] of 58.3 mmHg.
